Experimental data reported in the M2OR odorant receptor database.
Positions count from the first letter of the chain named.

Experiments:
Conditions in all cases: stereoisomer not certain
[1] = molecular target: T1, OR1D5 (Homo sapiens) (UniProt P58170)
T1 sequence (whole entry): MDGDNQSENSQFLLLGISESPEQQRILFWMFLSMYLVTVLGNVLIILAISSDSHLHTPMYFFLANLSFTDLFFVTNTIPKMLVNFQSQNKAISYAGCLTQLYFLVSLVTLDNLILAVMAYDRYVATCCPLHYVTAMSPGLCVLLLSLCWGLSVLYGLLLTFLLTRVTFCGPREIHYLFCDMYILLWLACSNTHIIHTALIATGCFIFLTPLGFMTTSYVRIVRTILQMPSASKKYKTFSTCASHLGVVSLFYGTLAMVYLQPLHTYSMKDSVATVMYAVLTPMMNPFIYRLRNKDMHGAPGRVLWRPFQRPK
Method in brief: (§1)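 Assay methods differ from source to source, frequently being transient luciferase assays in mammalian cell lines. For each receptor–molecule pair, the label responsive (active) applies when the original authors judged the measured signal statistically different from baseline, and non-responsive (inactive) applies otherwise.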

[2] = molecular target: T2, OR1E1 (Homo sapiens) (UniProt P30953)
T2 sequence (whole entry): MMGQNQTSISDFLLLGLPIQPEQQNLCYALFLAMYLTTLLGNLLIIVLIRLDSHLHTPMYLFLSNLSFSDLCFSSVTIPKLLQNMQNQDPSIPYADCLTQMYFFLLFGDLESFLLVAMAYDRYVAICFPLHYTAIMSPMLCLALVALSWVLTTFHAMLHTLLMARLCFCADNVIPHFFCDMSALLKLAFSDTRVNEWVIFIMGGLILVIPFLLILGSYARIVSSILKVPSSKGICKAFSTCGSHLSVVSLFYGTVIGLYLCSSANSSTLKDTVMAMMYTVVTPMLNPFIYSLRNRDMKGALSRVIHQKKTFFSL
Method in brief: as §1

[3] = molecular target: T3, OR1E2 (Homo sapiens) (UniProt P47887)
T3 sequence (whole entry): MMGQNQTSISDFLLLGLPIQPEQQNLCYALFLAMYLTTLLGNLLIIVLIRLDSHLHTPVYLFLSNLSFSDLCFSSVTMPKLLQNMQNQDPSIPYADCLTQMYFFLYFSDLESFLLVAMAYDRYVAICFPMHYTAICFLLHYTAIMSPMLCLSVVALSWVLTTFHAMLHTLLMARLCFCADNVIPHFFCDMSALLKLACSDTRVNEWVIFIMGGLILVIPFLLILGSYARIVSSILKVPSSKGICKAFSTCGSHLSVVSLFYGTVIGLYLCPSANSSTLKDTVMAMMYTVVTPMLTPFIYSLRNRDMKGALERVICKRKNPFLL
Method in brief: as §1

[4] = system: T4, OR1E2
T4 sequence (whole entry): T3 sequence (whole entry) with C27R
Method in brief: as §1

[5] = molecular target: T5, OR1F1 (Homo sapiens) (UniProt O43749)
T5 sequence (whole entry): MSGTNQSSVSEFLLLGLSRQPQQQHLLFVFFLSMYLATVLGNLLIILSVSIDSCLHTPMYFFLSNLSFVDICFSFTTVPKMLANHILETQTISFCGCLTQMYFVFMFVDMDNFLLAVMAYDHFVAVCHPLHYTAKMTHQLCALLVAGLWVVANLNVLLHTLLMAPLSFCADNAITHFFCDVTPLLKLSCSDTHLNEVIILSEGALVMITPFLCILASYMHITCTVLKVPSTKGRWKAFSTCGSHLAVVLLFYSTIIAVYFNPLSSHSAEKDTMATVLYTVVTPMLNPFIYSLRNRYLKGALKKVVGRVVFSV
Method in brief: as §1

[6] = molecular target: T6, OR1D4 (Homo sapiens) (UniProt P47884)
T6 sequence (whole entry): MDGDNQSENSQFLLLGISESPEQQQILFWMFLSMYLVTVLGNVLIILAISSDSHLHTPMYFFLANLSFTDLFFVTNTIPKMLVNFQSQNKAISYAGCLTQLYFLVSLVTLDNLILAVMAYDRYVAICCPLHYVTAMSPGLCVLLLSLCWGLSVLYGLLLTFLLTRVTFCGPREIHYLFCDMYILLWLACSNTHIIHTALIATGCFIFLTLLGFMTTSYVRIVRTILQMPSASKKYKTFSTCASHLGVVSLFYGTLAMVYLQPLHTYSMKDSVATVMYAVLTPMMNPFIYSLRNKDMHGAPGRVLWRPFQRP
Method in brief: as §1

[7] = molecular target: OR1E3 (Homo sapiens) (UniProt Q8WZA6)
Chain of OR1E3 (Homo sapiens) (Q8WZA6 whole entry): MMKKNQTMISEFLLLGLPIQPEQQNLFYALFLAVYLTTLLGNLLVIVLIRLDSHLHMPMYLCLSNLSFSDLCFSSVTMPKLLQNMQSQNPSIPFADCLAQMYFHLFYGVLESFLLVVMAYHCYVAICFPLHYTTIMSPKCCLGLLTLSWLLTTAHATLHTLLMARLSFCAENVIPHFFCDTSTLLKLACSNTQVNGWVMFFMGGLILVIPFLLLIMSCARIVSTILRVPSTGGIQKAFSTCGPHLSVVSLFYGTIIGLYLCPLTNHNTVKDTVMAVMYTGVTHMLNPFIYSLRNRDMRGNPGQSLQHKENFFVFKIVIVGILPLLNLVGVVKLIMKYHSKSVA
Method in brief: as §1

[8] = system: OR1D2
Method in brief: as §1
Target sequence in this assay (as listed by the source): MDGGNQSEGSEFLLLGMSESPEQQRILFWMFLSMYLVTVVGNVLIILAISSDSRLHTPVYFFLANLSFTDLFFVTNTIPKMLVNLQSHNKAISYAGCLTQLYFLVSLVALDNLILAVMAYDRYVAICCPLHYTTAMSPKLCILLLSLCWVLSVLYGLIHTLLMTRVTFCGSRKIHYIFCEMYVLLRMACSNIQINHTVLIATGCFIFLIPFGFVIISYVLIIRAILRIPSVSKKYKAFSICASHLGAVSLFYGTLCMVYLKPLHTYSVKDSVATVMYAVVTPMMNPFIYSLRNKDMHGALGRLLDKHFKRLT

[9] = system: OR1D2; remark: listed apart in the source
Method in brief: as §1
Target sequence in this assay (as listed by the source): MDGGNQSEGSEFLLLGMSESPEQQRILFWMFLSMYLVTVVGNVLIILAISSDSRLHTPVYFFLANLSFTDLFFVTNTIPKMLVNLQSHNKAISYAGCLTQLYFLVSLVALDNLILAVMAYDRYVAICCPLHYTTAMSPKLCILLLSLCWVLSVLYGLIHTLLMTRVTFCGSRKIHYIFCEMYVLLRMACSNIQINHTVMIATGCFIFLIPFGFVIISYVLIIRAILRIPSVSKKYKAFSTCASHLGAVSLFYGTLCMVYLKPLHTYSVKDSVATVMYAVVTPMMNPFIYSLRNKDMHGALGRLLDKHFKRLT

[10] = system: OR1D2; remark: listed apart in the source
Method in brief: as §1
Target sequence in this assay (as listed by the source): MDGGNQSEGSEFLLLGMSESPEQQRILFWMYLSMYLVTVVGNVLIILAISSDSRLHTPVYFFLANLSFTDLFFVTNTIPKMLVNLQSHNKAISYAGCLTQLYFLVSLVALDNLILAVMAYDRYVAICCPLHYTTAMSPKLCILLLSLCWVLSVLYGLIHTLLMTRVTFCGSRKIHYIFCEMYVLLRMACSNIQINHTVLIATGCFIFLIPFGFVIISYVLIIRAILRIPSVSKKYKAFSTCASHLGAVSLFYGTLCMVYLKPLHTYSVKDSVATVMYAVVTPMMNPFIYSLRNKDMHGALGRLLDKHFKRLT

Measured: odorant receptor agonist call

CCC1OC(=O)C(O)=C1C (stereo not drawn)
inactive: [1] | [2] | [3] | [4] | [5]

CCCC(S)CCOC(C)=O (stereo not drawn)
inactive: [1] | [2] | [3] | [4] | [5]

CC1=C(O)C(=O)OC1C (stereo not drawn)
inactive: [1] | [2] | [3] | [4] | [5]

CCCCCCC=CCCC=O
inactive: [1] | [2] | [3] | [4] | [5]

CCC(S)C(C)CO (stereo not drawn)
inactive: [6] | [1] | [2] | [3] | [5]

CC1=C(O)C(=O)C(C)O1 (stereo not drawn)
inactive: [1] | [2] | [3] | [4] | [5]

Cc1cnc(C)c(C)n1
inactive: [1] | [2] | [3] | [4] | [5]

CCCCC(S)C(C)CO (stereo not drawn)
inactive: [6] | [1] | [2] | [3] | [5]

CC1CCCCCCCCCCCCC(=O)C1 (stereo not drawn)
inactive: [6] | [1] | [3] | [7] | [5]

CC1=NC(C)C(C)S1 (stereo not drawn)
inactive: [1] | [2] | [3] | [4] | [5]

CC(C=O)Cc1ccc(C(C)(C)C)cc1 (stereo not drawn)
inactive: [8] | [9] | [10]

CCCCCC(S)C(C)CO (stereo not drawn)
inactive: [6] | [1] | [2] | [3] | [5]

CC(=O)c1c(C)c([N+](=O)[O-])c(C(C)(C)C)c([N+](=O)[O-])c1C
inactive: [6] | [1] | [3] | [7] | [5]

CC(CO)CS (stereo not drawn)
inactive: [6] | [1] | [2] | [3] | [5]

CCCCCC(=O)C(C)C(C)=O (stereo not drawn)
inactive: [6] | [1] | [2] | [3] | [5]

CCC1OC(C)=C(O)C1=O (stereo not drawn)
inactive: [1] | [2] | [3] | [4] | [5]
